From ChEMBL document CHEMBL1158747, “Cyclic peptides of the nocardamine class from a marine-derived bacterium of the genus Streptomyces” (J Nat Prod, 2005)
≈ marks a conversion by molar mass, not a printed value. Calls of active or inactive are those of the source. No cut-off for these calls is given here.

Experiments:
[1] = Inhibition of Staphylococcus aureus sortase B
Procedure, shortened: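 Recombinant sortase B enzyme; inhibition given as EC50 in µg/mL.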

Escherichia coli = assay: Antibacterial activity against Escherichia coli ATCC 11775 at 200 ug/mL; assay type: functional, organism-based
Bacillus subtilis = assay: Antibacterial activity against Bacillus subtilis ATCC 6633 at 200 ug/mL; assay type: functional, organism-based
Candida albicans = assay: Antifungal activity against Candida albicans ATCC 10231 at 200 ug/mL; assay type: functional, organism-based
Salmonella typhimurium = assay: Antibacterial activity against Salmonella Typhimurium ATCC 14028 at 200 ug/mL; assay type: functional, organism-based; conditions: Salmonella enterica subsp. enterica serovar Typhimurium
[2] = tested on: Trichophyton mentagrophytes; assay: Antifungal activity against Trichophyton mentagrophytes IFO 40996 at 200 ug/mL; assay type: functional, organism-based
Klebsiella pneumoniae = assay: Antibacterial activity against Klebsiella pneumoniae ATCC 10031 at 200 ug/mL; assay type: functional, organism-based
Proteus vulgaris = assay: […] activity against Proteus vulgaris ATCC 3851 at 200 ug/mL; assay type: functional, organism-based
Trichophyton rubrum = assay: Antifungal activity against Trichophyton rubrum IFO 6204 at 200 ug/mL; assay type: functional, organism-based
Staphylococcus aureus = assay: Antibacterial activity against Staphylococcus aureus ATCC 6538 at 200 ug/mL; assay type: functional, organism-based
Micrococcus luteus = assay: Antibacterial activity against Micrococcus luteus ATCC 10240 at 200 ug/mL; assay type: functional, organism-based

Row | Structure (SMILES) | EC50 [1] [mg/L] | Activity (Escherichia coli) | Activity (Bacillus subtilis) | Activity (Candida albicans) | Activity (Salmonella typhimurium) | Activity [2] | Activity (Klebsiella pneumoniae) | Activity (Proteus vulgaris) | Activity (Trichophyton rubrum) | Activity (Staphylococcus aureus) | Activity (Micrococcus luteus)
1 | O=C1CCC(=O)NCCCCCN(O)C(=O)CCC(=O)NCCCCCN(O)C(=O)CCC(=O)NCCCCCN1 [DEHYDROXYNOCARDAMINE] | 88.3 (≈ 151 µM) | inactive | inactive | inactive | inactive | inactive | inactive | inactive | inactive | inactive | inactive
2 | O=C1CCC(=O)N(O)CCCCCNC(=O)CCC(=O)N(O)CCCCNC(=O)CCC(=O)N(O)CCCCCN1 [DESMETHYLENYLNOCARDAMINE] | 126.4 (≈ 215 µM) | inactive | inactive | inactive | inactive | inactive | inactive | inactive | inactive | inactive | inactive
3 | O=C1CCC(=O)N(O)CCCCCNC(=O)CCC(=O)N(O)CCCCCNC(=O)CCC(=O)N(O)CCCCCN1 [NOCARDAMINE] | > 200 | inactive | inactive | inactive | inactive | inactive | inactive | inactive | inactive | inactive | inactive
